Assay results gathered from unrelated publications.
rep main protease: Replicase polyprotein 1ab, main protease (rep, Severe acute respiratory syndrome coronavirus 2, UniProt P0DTD1)
rep methyltransferase: Replicase polyprotein 1ab, methyltransferase (rep, Severe acute respiratory syndrome coronavirus 2, UniProt P0DTD1)
FABP1: Fatty acid-binding protein, liver (FABP1, Homo sapiens, UniProt P07148)

CC1(C)O[C@@H]2C[C@H]3[C@@H]4CCC5=CC(=O)C=C[C@]5(C)[C@H]4[C@@H](O)C[C@]3(C)[C@]2(C(=O)CO)O1
IC50 (rep main protease; enzyme activity; inhibitor): 71.4 µM

CCOC(=O)c1ccc(OC(=O)CCCCCN=C(N)N)cc1
IC50 (Kallikrein-12 (Homo sapiens, UniProt Q9UKR0); enzyme activity; inhibitor): 0.0357 µM

CC1CC(c2ccc(S(N)(=O)=O)cc2)=NN1c1ccc(C#N)c(Cl)c1 (centres unmarked)
IC50 (rep methyltransferase; enzyme activity; inhibitor): > 100 µM

CCNS(=O)(=O)C(F)(F)C(F)(F)C(F)(F)C(F)(F)C(F)(F)C(F)(F)C(F)(F)C(F)(F)F
Kd (FABP1; ligand displacement; fluorescence): 16.6 µM

COc1ncc(-c2ccc3nccc(-c4ccnnc4)c3c2)cc1NS(=O)(=O)c1ccc(F)cc1F
IC50 (rep methyltransferase; enzyme activity; inhibitor): ~100 µM

CC(=O)[C@@]1(O)CC[C@H]2[C@@H]3C[C@H](C)C4=CC(=O)C=C[C@]4(C)[C@@]3(F)[C@@H](O)C[C@@]21C
IC50 (rep main protease; enzyme activity; inhibitor): 60.6 µM

COc1cc2c(cc1OC)CN(CCc1ccc(NC(=O)c3cccc4c(=O)c5cccc(OC)c5[nH]c34)cc1)CC2
Ki (Histamine H2 receptor (HRH2, Homo sapiens, UniProt P25021); cell-free assay): 1.1 µM

O=C(O)c1cc(O)c(O)c(O)c1
Kd (rep main protease; binding; MST): 3.95 µM

NS(=O)(=O)C(F)(F)C(F)(F)C(F)(F)C(F)(F)C(F)(F)C(F)(F)C(F)(F)C(F)(F)F
Kd (FABP1; ligand displacement; fluorescence): 5.87 µM

CN1C(=O)/C(=N\Nc2ncc(-c3cc4ccccc4oc3=O)s2)c2cc(Cl)ccc21
IC50 (Alpha-glucosidase MAL12 (MAL12, Saccharomyces cerevisiae S288c, UniProt P53341); enzyme activity; inhibitor; absorbance): 112 µM

O=c1c(O)c(-c2ccc(O)cc2)oc2c(O)c(O)cc(O)c12
IC50 (rep main protease; enzyme activity; inhibitor; with preincubation): < 10 µM
